From ChEMBL document CHEMBL1145247, “4-Alkyl and 4,4'-dialkyl 1,2-bis(4-chlorophenyl)pyrazolidine-3,5-dione derivatives as new inhibitors of bacterial cell wall biosynthesis” (Bioorg Med Chem Lett, 2005)
≈ marks a conversion by molar mass, not a printed value.

What was measured:
[1] = target: UDP-N-acetylglucosamine 1-carboxyvinyltransferase (Escherichia coli K-12, UniProt P0A749); assay: Inhibitory concentration against MurA enzyme in Escherichia coli
Method in brief: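 Enzyme preincubated with inhibitor 10 min at 37 °C before substrates were added. Reaction ran 30 min at 37 °C and was stopped with malachite green reagent (0.03% malachite green, 1.4% ammonium molybdate, 1.3 N HCl) for phosphate read-out.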

[2] = target: T1, UDP-N-acetylenolpyruvoylglucosamine reductase (Escherichia coli K-12, UniProt P08373); assay: Inhibitory concentration against MurB enzyme in Escherichia coli
T1 sequence (P08373 whole entry): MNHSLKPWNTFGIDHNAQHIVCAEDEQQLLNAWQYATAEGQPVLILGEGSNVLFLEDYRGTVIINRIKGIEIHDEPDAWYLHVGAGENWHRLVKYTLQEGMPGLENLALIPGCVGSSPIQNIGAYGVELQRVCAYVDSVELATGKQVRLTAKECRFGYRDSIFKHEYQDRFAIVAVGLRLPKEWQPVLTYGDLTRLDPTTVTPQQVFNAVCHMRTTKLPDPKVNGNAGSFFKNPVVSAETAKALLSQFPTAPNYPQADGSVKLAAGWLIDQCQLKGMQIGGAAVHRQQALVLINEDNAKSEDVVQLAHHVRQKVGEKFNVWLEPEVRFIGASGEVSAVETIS
Method in brief: (§1)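 Enzyme (20 nM) preincubated 20 min with inhibitor, then substrates added to final 50 µM EP-UNAG and 100 µM NADPH. Activity followed spectrophotometrically. At least six inhibitor concentrations between 1.5 and 50 µM per compound. IC50 from sigmoid Hill curve fit (0–100).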

[3] = Minimum inhibitory concentration against cell wall biosynthesis of methicillin-susceptible Coagulase negative staphylococcus GC 646 (MSCNS); assay type: functional
Method in brief: (§2)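 Broth microdilution per NCCLS M7-A3. Mueller–Hinton broth for staphylococci and enterococci, 2-fold serial dilutions of agent. Final inoculum 1–5 × 10^5 CFU/mL.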

Streptococcus pneumoniae [4] = assay: Minimum inhibitory concentration against cell wall biosynthesis of penicillin resistant Streptococcus pneumoniae GC 1894 (PRSP) in the presence of 4% bovine serum albumin; assay type: functional
Escherichia coli [5] = assay: Minimum inhibitory concentration against cell wall biosynthesis of Escherichia coli GC 4559; assay type: functional; method in brief: as §2
Escherichia coli [6] = assay: Minimum inhibitory concentration against cell wall biosynthesis of Escherichia coli GC 4560; assay type: functional
Staphylococcus aureus [7] = assay: Minimum inhibitory concentration against cell wall biosynthesis of methicillin resistant Staphylococcus aureus GC 1131; assay type: functional
Method in brief: (§3)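 Broth microdilution per NCCLS M7-A3 in Mueller–Hinton broth, aerobic. Agents tested as 2-fold serial dilutions, with a final inoculum of 1–5 × 10^5 CFU/mL. Plates incubated 18–22 h at 35 °C in ambient air. MIC read as the endpoint.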

Enterococcus faecalis [8] = assay: Minimum inhibitory concentration against cell wall biosynthesis of vancomycin susceptible (ATCC) Enterococcus faecalis GC 4555; assay type: functional; method in brief: as §2
Staphylococcus aureus [9] = assay: Minimum inhibitory concentration against cell wall biosynthesis of methicillin susceptible Staphylococcus aureus GC 4543; assay type: functional; method in brief: as §3
Streptococcus pneumoniae [10] = assay: Minimum inhibitory concentration against cell wall biosynthesis of penicillin resistant Streptococcus pneumoniae GC 1894 (PRSP); assay type: functional
Method in brief: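 Broth microdilution per NCCLS M7-A3, using Mueller–Hinton broth supplemented with 5% sheep blood. Agents tested as 2-fold serial dilutions, with a final inoculum of 1–5 × 10^5 CFU/mL.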

Enterococcus faecalis [11] = assay: Minimum inhibitory concentration against cell wall biosynthesis of vancomycin resistant Enterococcus faecalis GC 2242 (VRE); assay type: functional; method in brief: as §3
[12] = target: T2, UDP-N-acetylenolpyruvoylglucosamine reductase (Staphylococcus aureus, UniProt P61431); assay: Inhibitory concentration against MurB enzyme in Staphylococcus aureus; method in brief: as §1
T2 sequence (P61431 whole entry): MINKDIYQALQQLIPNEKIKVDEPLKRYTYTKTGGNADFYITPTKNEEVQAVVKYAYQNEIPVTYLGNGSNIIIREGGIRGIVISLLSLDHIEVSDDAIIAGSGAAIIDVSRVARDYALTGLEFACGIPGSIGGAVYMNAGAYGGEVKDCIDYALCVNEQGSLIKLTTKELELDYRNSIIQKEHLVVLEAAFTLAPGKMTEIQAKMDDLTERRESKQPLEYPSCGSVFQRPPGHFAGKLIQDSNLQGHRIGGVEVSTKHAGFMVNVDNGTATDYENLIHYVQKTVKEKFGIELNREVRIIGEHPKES

UDP-N-acetylglucosamine 1-carboxyvinyltransferase, sequence (P0A749 whole entry): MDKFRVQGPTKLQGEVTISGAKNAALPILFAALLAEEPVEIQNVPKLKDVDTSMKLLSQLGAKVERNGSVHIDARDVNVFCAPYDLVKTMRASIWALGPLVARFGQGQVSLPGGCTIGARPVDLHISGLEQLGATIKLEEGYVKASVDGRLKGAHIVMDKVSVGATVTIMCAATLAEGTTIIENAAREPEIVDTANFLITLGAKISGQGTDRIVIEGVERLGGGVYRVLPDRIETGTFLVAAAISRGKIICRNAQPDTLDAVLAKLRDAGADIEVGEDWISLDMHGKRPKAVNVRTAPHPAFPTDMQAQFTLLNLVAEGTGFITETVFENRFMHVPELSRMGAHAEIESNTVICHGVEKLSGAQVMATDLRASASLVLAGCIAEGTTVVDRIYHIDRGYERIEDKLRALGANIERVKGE

Row | SMILES | IC50 [1] [µM] | IC50 [2] [µM] | MIC [3] [µM] | MIC (Streptococcus pneumoniae [4]) [µM] | MIC (Escherichia coli [5]) [µM] | MIC (Escherichia coli [6]) [µM] | MIC (Staphylococcus aureus [7]) [µM] | MIC (Enterococcus faecalis [8]) [µM] | MIC (Staphylococcus aureus [9]) [µM] | MIC (Streptococcus pneumoniae [10]) [µM] | MIC (Enterococcus faecalis [11]) [µM] | IC50 [12] [µM]
1 | CCC(CC)CC1C(=O)N(c2ccc(Cl)cc2)N(c2ccc(Cl)cc2)C1=O | > 50 | 50 | 200 (≈ 81.1 µg/mL) | > 200 | > 200 | 200 (≈ 81.1 µg/mL) | 100 (≈ 40.5 µg/mL) | 200 (≈ 81.1 µg/mL) | 100 (≈ 40.5 µg/mL) | 25 (≈ 10.1 µg/mL) | 100 (≈ 40.5 µg/mL) | –
2 | O=C1C(Cc2cc(C(F)(F)F)cc(C(F)(F)F)c2)C(=O)N(c2ccc(Cl)cc2)N1c1ccc(Cl)cc1 | > 50 | 12 | 50 (≈ 27.4 µg/mL) | > 200 | 50 (≈ 27.4 µg/mL) | > 200 | 25 (≈ 13.7 µg/mL) | 50 (≈ 27.4 µg/mL) | 25 (≈ 13.7 µg/mL) | 6.25 (≈ 3.42 µg/mL) | 25 (≈ 13.7 µg/mL) | –
3 | O=C(CC1C(=O)N(c2ccc(Cl)cc2)N(c2ccc(Cl)cc2)C1=O)c1ccc(F)cc1 | 8.4 | 5.4 | > 200 | > 200 | > 200 | 200 (≈ 91.5 µg/mL) | 25 (≈ 11.4 µg/mL) | 50 (≈ 22.9 µg/mL) | 25 (≈ 11.4 µg/mL) | 25 (≈ 11.4 µg/mL) | 50 (≈ 22.9 µg/mL) | 5.2
4 | O=C1C(Cc2ccc(Cl)cc2Cl)C(=O)N(c2ccc(Cl)cc2)N1c1ccc(Cl)cc1 | > 50 | 11 | 50 (≈ 24 µg/mL) | > 200 | > 200 | 100 (≈ 48 µg/mL) | 50 (≈ 24 µg/mL) | 100 (≈ 48 µg/mL) | 50 (≈ 24 µg/mL) | 12.5 (≈ 6 µg/mL) | 50 (≈ 24 µg/mL) | 29
5 | Cc1c(OCC(=O)c2ccc(F)cc2F)n(-c2ccc(Cl)cc2)n(-c2ccc(Cl)cc2)c1=O | > 50 | > 50 | > 200 | – | > 200 | > 200 | – | > 200 | – | – | – | > 50
6 | COc1cccc(CC2C(=O)N(c3ccc(Cl)cc3)N(c3ccc(Cl)cc3)C2=O)c1 | > 50 | 50 | 200 (≈ 88.3 µg/mL) | > 200 | > 200 | > 200 | – | > 200 | > 200 | 200 (≈ 88.3 µg/mL) | – | –
7 | O=C1C(CCCc2ccccc2)C(=O)N(c2ccc(Cl)cc2)N1c1ccc(Cl)cc1 | 44.3 | 10 | > 200 | > 200 | > 200 | 200 (≈ 87.9 µg/mL) | 200 (≈ 87.9 µg/mL) | > 200 | 200 (≈ 87.9 µg/mL) | 25 (≈ 11 µg/mL) | 200 (≈ 87.9 µg/mL) | –
8 | CCN(CCC1C(=O)N(c2ccc(Cl)cc2)N(c2ccc(Cl)cc2)C1=O)Cc1ccccc1 | > 50 | > 50 | > 200 | > 200 | > 200 | > 200 | 200 (≈ 96.5 µg/mL) | > 200 | > 200 | 100 (≈ 48.2 µg/mL) | 200 (≈ 96.5 µg/mL) | > 50
9 | O=C1C(CCc2ccccc2)C(=O)N(c2ccc(Cl)cc2)N1c1ccc(Cl)cc1 | > 50 | 35 | 200 (≈ 85.1 µg/mL) | > 200 | > 200 | 200 (≈ 85.1 µg/mL) | 200 (≈ 85.1 µg/mL) | > 200 | 200 (≈ 85.1 µg/mL) | 50 (≈ 21.3 µg/mL) | 200 (≈ 85.1 µg/mL) | –
10 | O=C1C(Cc2ccccc2)C(=O)N(c2ccc(Cl)cc2)N1c1ccc(Cl)cc1 | > 50 | > 50 | > 200 | > 200 | > 200 | > 200 | 200 (≈ 82.3 µg/mL) | > 200 | 200 (≈ 82.3 µg/mL) | 200 (≈ 82.3 µg/mL) | – | –
11 | O=C1C(CCCCc2ccccc2)C(=O)N(c2ccc(Cl)cc2)N1c1ccc(Cl)cc1 | 23.8 | 5.6 | 200 (≈ 90.7 µg/mL) | > 200 | > 200 | > 200 | 200 (≈ 90.7 µg/mL) | 200 (≈ 90.7 µg/mL) | 200 (≈ 90.7 µg/mL) | 25 (≈ 11.3 µg/mL) | 100 (≈ 45.3 µg/mL) | 6.8
